Source: ChEMBL document CHEMBL1155415, “Synthesis, characterization, and in vitro antimicrobial activities of 5-alkenyl/hydroxyalkenyl-2-phenylamine-1,3,4-oxadiazoles and thiadiazoles” (2010)
Values after ≈ are worked out from the molar mass of the structure shown.

Assays:
Assay type in all cases: functional
[1] = tested on: Talaromyces marneffei; assay: Antifungal activity against Penicillium marneffei after 48 hrs by two fold dilution technique
How it was run: (§1)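 Broth MIC. Broth with log two-fold serial dilutions of compound was inoculated with about 1.6 × 10⁴–6 × 10⁴ c.f.u./ml of fungus and incubated 48 h at 35 °C. MIC is the lowest concentration arresting fungal growth.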

[2] = tested on: Staphylococcus aureus; assay: Antibacterial activity against Staphylococcus aureus ATCC 25923 after 24 hrs by disc diffusion method
How it was run: (§2)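 Agar disc diffusion. A standard inoculum of […] c.f.u./ml (0.5 McFarland) was spread evenly on agar. 6 mm Whatman no. 1 paper discs, dry-heat sterilized (140 °C, 1 h), were soaked in test compound and placed on nutrient agar. Plates were inverted and incubated 24 h at 37 °C. Read-out: diameter of the inhibition zone.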

[3] = tested on: Streptococcus pyogenes; assay: Antibacterial activity against Streptococcus pyogenes after 24 hrs by two fold dilution technique
How it was run: (§3)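 Broth dilution MIC. Nutrient broth held log two-fold serial dilutions of compound and was inoculated with about 5 × 10⁵ c.f.u./ml of actively dividing bacteria. Incubation was 24 h at 37 °C, with growth checked visually and spectrophotometrically. MIC is the lowest concentration arresting growth.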

[4] = tested on: Staphylococcus aureus; assay: Antibacterial activity against Staphylococcus aureus ATCC 25923 after 18 to 24 hrs
[5] = tested on: Streptococcus pyogenes; assay: Antibacterial activity against Streptococcus pyogenes after 18 to 24 hrs
[6] = tested on: Klebsiella pneumoniae; assay: Antibacterial activity against Klebsiella pneumoniae after 24 hrs by disc diffusion method; how it was run: as §2
[7] = tested on: Talaromyces marneffei; assay: Ratio of MFC to MIC for Penicillium marneffei
How it was run: (§4)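 MFC: 0.1 ml from each MIC tube was spread on agar and colonies were counted after 48 h at 35 °C. MFC is the lowest concentration killing 99.9% of the inoculum. The MFC/MIC ratio was then calculated to classify activity as fungistatic or fungicidal.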

[8] = tested on: Trichophyton mentagrophytes; assay: Antifungal activity against Trichophyton mentagrophytes after 48 hrs by two fold dilution technique; how it was run: as §1
[9] = tested on: Streptococcus pyogenes; assay: Antibacterial activity against Streptococcus pyogenes after 24 hrs by disc diffusion method; how it was run: as §2
[10] = tested on: Pseudomonas aeruginosa; assay: Antibacterial activity against Pseudomonas aeruginosa ATCC 27853 after 24 hrs by disc diffusion method; how it was run: as §2
[11] = tested on: Candida albicans; assay: Antifungal activity against Candida albicans after 48 hrs by disk diffusion method
How it was run: (§5)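 Agar well diffusion with compounds in DMSO. The dish was lawned with a saline spore suspension, excess decanted, and dried 1 h at 37 °C. Wells were punched. Read-out: inhibition zone in mm. Griseofulvin served as standard and DMSO as negative control.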

[12] = tested on: Talaromyces marneffei; assay: Antifungal activity against Penicillium marneffei after 48 hrs by disk diffusion method; how it was run: as §5
[13] = tested on: Escherichia coli; assay: Antibacterial activity against Escherichia coli ATCC 25922 after 24 hrs by two fold dilution technique; settings: ATCC 25922, 24 h; how it was run: as §3
[14] = tested on: Trichophyton mentagrophytes; assay: Antifungal activity against Trichophyton mentagrophytes after 48 hrs by disk diffusion method; how it was run: as §5
[15] = tested on: Aspergillus fumigatus; assay: Antifungal activity against Aspergillus fumigatus after 48 hrs by two fold dilution technique; how it was run: as §1
[16] = tested on: Klebsiella pneumoniae; assay: Antibacterial activity against Klebsiella pneumoniae after 18 to 24 hrs
[17] = tested on: Pseudomonas aeruginosa; assay: Antibacterial activity against Pseudomonas aeruginosa ATCC 27853 after 24 hrs by two fold dilution technique; settings: ATCC 27853, 24 h; how it was run: as §3
[18] = tested on: Staphylococcus aureus; assay: Antibacterial activity against Staphylococcus aureus ATCC 25923 after 24 hrs by two fold dilution technique; settings: ATCC 25923, 24 h; how it was run: as §3
[19] = tested on: Candida albicans; assay: Ratio of MFC to MIC for Candida albicans; how it was run: as §4
[20] = tested on: Candida albicans; assay: Antifungal activity against Candida albicans after 48 hrs by two fold dilution technique; how it was run: as §1
[21] = tested on: Klebsiella pneumoniae; assay: Antibacterial activity against Klebsiella pneumoniae after 24 hrs by two fold dilution technique; how it was run: as §3
[22] = tested on: Escherichia coli; assay: Antibacterial activity against Escherichia coli ATCC 25922 after 18 to 24 hrs
[23] = tested on: Aspergillus fumigatus; assay: Ratio of MFC to MIC for Aspergillus fumigatus; how it was run: as §4
[24] = tested on: Escherichia coli; assay: Antibacterial activity against Escherichia coli ATCC 25922 after 24 hrs by disc diffusion method; how it was run: as §2
[25] = tested on: Pseudomonas aeruginosa; assay: Antibacterial activity against Pseudomonas aeruginosa ATCC 27853 after 18 to 24 hrs
[26] = tested on: Aspergillus fumigatus; assay: Antifungal activity against Aspergillus fumigatus after 48 hrs by disk diffusion method; how it was run: as §5
[27] = tested on: Trichophyton mentagrophytes; assay: Ratio of MFC to MIC for Trichophyton mentagrophytes; how it was run: as §4

| MIC [1] | MIC [3] | MIC [8] | MIC [13] | MIC [15] | MIC [17] | Compound | MFC [1] | diameter of the inhibition zone (DIZ) [2] | MBC [4] | MBC [5] | diameter of the inhibition zone (DIZ) [6] | Ratio [7] | MFC [8] | diameter of the inhibition zone (DIZ) [9] | diameter of the inhibition zone (DIZ) [10] | diameter of the inhibition zone (DIZ) [11] | diameter of the inhibition zone (DIZ) [12] | diameter of the inhibition zone (DIZ) [14] | MFC [15] | MBC [16] | other results |
| --- | --- | --- | --- | --- | --- | --- | --- | --- | --- | --- | --- | --- | --- | --- | --- | --- | --- | --- | --- | --- | --- |
| 25 µg/mL (≈ 79.2 µM) | 25 µg/mL (≈ 79.2 µM) | 25 µg/mL (≈ 79.2 µM) | 25 µg/mL (≈ 79.2 µM) | 25 µg/mL (≈ 79.2 µM) | 12.5 µg/mL (≈ 39.6 µM) | C=CCCCCCCCCc1nnc(Nc2ccccc2)s1 | 100 µg/mL (≈ 317 µM) | 13.1 mm | 25 µg/mL (≈ 79.2 µM) | 50 µg/mL (≈ 158 µM) | 12.8 mm | 4 | 50 µg/mL (≈ 158 µM) | 13.5 mm | 17.2 mm | 19.5 mm | 10.2 mm | 14.1 mm | 100 µg/mL (≈ 317 µM) | 50 µg/mL (≈ 158 µM) | MIC [18]: 12.5 µg/mL (≈ 39.6 µM); Ratio [19]: 2; MFC [20]: 50 µg/mL (≈ 158 µM); MIC [20]: 25.5 µg/mL (≈ 80.8 µM); MIC [21]: 25 µg/mL (≈ 79.2 µM); MBC [22]: 100 µg/mL (≈ 317 µM); Ratio [23]: 4; diameter of the inhibition zone (DIZ) [24]: 15.2 mm; MBC [25]: 25 µg/mL (≈ 79.2 µM); diameter of the inhibition zone (DIZ) [26]: 16.5 mm; Ratio [27]: 2 |
| 25 µg/mL (≈ 58.2 µM) | 6.25 µg/mL (≈ 14.5 µM) | 12.5 µg/mL (≈ 29.1 µM) | 6.5 µg/mL (≈ 15.1 µM) | 12.5 µg/mL (≈ 29.1 µM) | 6.25 µg/mL (≈ 14.5 µM) | CCCCCCC(O)C/C=C\CCCCCCCc1nnc(Nc2ccccc2)s1 (stereo not drawn) | 50 µg/mL (≈ 116 µM) | 21.6 mm | 12.5 µg/mL (≈ 29.1 µM) | 12.5 µg/mL (≈ 29.1 µM) | 22.7 mm | 2 | 25 µg/mL (≈ 58.2 µM) | 22.9 mm | 29.2 mm | 25.1 mm | 15.1 mm | 18.9 mm | 50 µg/mL (≈ 116 µM) | 6.25 µg/mL (≈ 14.5 µM) | MIC [18]: 6.25 µg/mL (≈ 14.5 µM); Ratio [19]: 2; MFC [20]: 25 µg/mL (≈ 58.2 µM); MIC [20]: 12.5 µg/mL (≈ 29.1 µM); MIC [21]: 6.25 µg/mL (≈ 14.5 µM); MBC [22]: 12.5 µg/mL (≈ 29.1 µM); Ratio [23]: 4; diameter of the inhibition zone (DIZ) [24]: 25.5 mm; MBC [25]: 12.5 µg/mL (≈ 29.1 µM); diameter of the inhibition zone (DIZ) [26]: 22.4 mm |
| 6.25 µg/mL (≈ 15.1 µM) | 12.5 µg/mL (≈ 30.2 µM) | 6.25 µg/mL (≈ 15.1 µM) | 25 µg/mL (≈ 60.4 µM) | 6.25 µg/mL (≈ 15.1 µM) | 12.5 µg/mL (≈ 30.2 µM) | CCCCCCCC/C=C\CCCCCCCc1nnc(Nc2ccccc2)s1 | 12.5 µg/mL (≈ 30.2 µM) | 12.9 mm | 25 µg/mL (≈ 60.4 µM) | 100 µg/mL (≈ 242 µM) | 12.1 mm | 2 | 12.5 µg/mL (≈ 30.2 µM) | 13.1 mm | 16.3 mm | 27.2 mm | 16.1 mm | 20.3 mm | 25 µg/mL (≈ 60.4 µM) | 50 µg/mL (≈ 121 µM) | MIC [18]: 12.5 µg/mL (≈ 30.2 µM); Ratio [19]: 2; MFC [20]: 12.5 µg/mL (≈ 30.2 µM); MIC [20]: 6.25 µg/mL (≈ 15.1 µM); MIC [21]: 25 µg/mL (≈ 60.4 µM); MBC [22]: 50 µg/mL (≈ 121 µM); Ratio [23]: 4; diameter of the inhibition zone (DIZ) [24]: 14.8 mm; MBC [25]: 25 µg/mL (≈ 60.4 µM); diameter of the inhibition zone (DIZ) [26]: 23.8 mm; Ratio [27]: 2 |
| 6.25 µg/mL (≈ 15.7 µM) | 25 µg/mL (≈ 62.9 µM) | 12.5 µg/mL (≈ 31.4 µM) | 12.5 µg/mL (≈ 31.4 µM) | 6.25 µg/mL (≈ 15.7 µM) | 12.5 µg/mL (≈ 31.4 µM) | CCCCCCCC/C=C\CCCCCCCc1nnc(Nc2ccccc2)o1 | 25 µg/mL (≈ 62.9 µM) | 15.3 mm | 50 µg/mL (≈ 126 µM) | 25 µg/mL (≈ 62.9 µM) | 14.9 mm | 4 | 25 µg/mL (≈ 62.9 µM) | 15.6 mm | 19.3 mm | 26.1 mm | 15.9 mm | 20.2 mm | 12.5 µg/mL (≈ 31.4 µM) | 50 µg/mL (≈ 126 µM) | MIC [18]: 12.5 µg/mL (≈ 31.4 µM); Ratio [19]: 4; MFC [20]: 25 µg/mL (≈ 62.9 µM); MIC [20]: 6.25 µg/mL (≈ 15.7 µM); MIC [21]: 12.5 µg/mL (≈ 31.4 µM); MBC [22]: 50 µg/mL (≈ 126 µM); Ratio [23]: 2; diameter of the inhibition zone (DIZ) [24]: 17.5 mm; MBC [25]: 50 µg/mL (≈ 126 µM); diameter of the inhibition zone (DIZ) [26]: 23.1 mm; Ratio [27]: 2 |
